Assay [1] deals with Mitogen-activated protein kinase 1 (Homo sapiens) (UniProt P28482). The assay is described as follows: Inhibition of MAPK1 at 1 uM in presence of 10 uM ATP by Select Screen kinase assay relative to untreated control. Summed up: (§1)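 Single-concentration profiling at 1 μM against a panel of 220 purified kinases, run as an outsourced SelectScreen kinase profiling service. Activity is expressed as percent inhibition.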

In assay [2] the target is T1, Ephrin type-B receptor 1 (Homo sapiens) (UniProt P54762).
T1 sequence (whole entry): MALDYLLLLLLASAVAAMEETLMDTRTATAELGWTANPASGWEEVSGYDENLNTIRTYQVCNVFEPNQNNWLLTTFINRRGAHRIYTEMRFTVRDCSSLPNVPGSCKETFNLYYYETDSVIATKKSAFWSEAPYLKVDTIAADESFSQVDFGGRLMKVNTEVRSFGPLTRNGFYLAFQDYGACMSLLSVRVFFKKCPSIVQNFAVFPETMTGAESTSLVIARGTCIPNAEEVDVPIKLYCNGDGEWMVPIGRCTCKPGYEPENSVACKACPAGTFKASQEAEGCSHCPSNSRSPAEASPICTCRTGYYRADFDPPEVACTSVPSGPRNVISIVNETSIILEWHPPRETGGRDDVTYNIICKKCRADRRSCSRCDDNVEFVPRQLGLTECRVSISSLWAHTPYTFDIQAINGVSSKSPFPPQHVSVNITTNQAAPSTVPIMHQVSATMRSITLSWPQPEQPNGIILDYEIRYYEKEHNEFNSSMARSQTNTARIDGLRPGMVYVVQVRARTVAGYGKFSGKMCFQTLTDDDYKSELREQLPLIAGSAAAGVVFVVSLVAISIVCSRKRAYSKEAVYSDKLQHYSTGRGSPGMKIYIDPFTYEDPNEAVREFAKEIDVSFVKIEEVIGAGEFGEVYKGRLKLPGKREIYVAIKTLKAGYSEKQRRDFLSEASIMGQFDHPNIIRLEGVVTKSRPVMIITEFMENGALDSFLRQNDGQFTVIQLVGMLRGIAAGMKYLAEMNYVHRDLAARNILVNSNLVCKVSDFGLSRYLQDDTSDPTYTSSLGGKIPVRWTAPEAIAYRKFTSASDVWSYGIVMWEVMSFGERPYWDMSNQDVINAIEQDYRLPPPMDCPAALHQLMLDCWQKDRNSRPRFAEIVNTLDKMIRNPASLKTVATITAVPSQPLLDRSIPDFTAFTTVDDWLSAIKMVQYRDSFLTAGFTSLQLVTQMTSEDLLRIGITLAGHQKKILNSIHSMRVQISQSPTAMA
The assay is described as follows: Inhibition of EPHB1 at 1 uM in presence of 10 uM ATP by Select Screen kinase assay relative to untreated control. Summed up: (§2)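 Single-point screen at 1 μM against a panel of 220 purified kinases, run by Invitrogen staff as a SelectScreen profiling service. Read-out is percent inhibition of kinase activity.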

Assay [3] concerns the target PAS domain-containing serine/threonine-protein kinase (Homo sapiens) (UniProt Q96RG2). In words: Inhibition of PASK at 1 uM in presence of 10 uM ATP by Select Screen kinase assay relative to untreated control. In outline: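 Commercial SelectScreen profiling panel of 220 purified kinases. Each kinase was tested at a single inhibitor concentration of 1 μM, and activity was expressed as percent inhibition.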

Assay [4] has as its target Casein kinase I isoform gamma-3 (Homo sapiens) (UniProt Q9Y6M4). In words: Inhibition of CSNK1G3 at 1 uM in presence of 10 uM ATP by Select Screen kinase assay relative to untreated control. Summed up: as §2
In assay [5] the target is T2, Cytoplasmic tyrosine-protein kinase BMX (Homo sapiens) (UniProt P51813).
T2 sequence (whole entry): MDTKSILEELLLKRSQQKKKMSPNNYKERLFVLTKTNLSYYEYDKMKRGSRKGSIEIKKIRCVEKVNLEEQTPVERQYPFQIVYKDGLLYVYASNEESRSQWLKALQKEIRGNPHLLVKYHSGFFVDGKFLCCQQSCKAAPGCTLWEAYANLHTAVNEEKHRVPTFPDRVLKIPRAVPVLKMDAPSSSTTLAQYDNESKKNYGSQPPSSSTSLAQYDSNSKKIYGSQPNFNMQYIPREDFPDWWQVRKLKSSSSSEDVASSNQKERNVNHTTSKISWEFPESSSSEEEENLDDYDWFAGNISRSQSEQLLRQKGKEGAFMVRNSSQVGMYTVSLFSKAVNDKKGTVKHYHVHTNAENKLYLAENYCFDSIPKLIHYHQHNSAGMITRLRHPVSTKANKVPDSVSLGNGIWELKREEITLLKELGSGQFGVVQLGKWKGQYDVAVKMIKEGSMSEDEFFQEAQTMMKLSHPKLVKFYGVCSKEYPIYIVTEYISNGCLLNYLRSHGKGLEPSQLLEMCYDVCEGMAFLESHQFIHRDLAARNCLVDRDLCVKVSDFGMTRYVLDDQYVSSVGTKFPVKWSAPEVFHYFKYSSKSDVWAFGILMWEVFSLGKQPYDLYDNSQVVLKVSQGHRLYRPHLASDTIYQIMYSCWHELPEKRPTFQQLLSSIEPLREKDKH
In words: Inhibition of BMX at 1 uM in presence of 10 uM ATP by Select Screen kinase assay relative to untreated control. In outline:
as §2

Assay [6] concerns the target Aurora kinase C (Homo sapiens) (UniProt Q9UQB9). The assay is described as follows: Inhibition of AURKC at 1 uM in presence of 10 uM ATP by Select Screen kinase assay relative to untreated control.
The target in assay [7] is T3, Megakaryocyte-associated tyrosine-protein kinase (Homo sapiens) (UniProt P42679).
T3 sequence (whole entry): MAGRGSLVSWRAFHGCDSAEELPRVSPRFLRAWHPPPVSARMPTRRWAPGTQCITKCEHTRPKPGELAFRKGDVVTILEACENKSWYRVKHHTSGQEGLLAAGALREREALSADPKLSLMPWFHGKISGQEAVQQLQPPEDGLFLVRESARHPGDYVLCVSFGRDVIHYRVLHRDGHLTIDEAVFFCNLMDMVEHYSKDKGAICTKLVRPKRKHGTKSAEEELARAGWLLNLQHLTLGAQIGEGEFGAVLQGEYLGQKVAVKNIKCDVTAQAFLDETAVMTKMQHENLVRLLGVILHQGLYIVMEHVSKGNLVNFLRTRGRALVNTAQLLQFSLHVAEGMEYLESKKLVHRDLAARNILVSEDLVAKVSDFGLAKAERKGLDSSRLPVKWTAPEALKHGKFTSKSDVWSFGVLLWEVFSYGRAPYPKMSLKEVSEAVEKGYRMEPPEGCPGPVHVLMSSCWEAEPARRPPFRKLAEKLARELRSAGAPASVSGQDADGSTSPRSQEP
The assay is described as follows: Inhibition of MATK at 1 uM in presence of 10 uM ATP by Select Screen kinase assay relative to untreated control. In outline: as §1

The target of assay [8] is AMP-activated protein kinase (AMPK) alpha-1/beta-1/gamma-1 (Homo sapiens) (UniProt P54619+Q9Y478+Q13131). In words: Inhibition of AMPK A1/B1/G1 at 1 uM in presence of 10 uM ATP by Select Screen kinase assay relative to untreated control. Type of assay: protein-complex assay. Summed up:
as §2

Each structure is given as a SMILES string.

A word on the inhibition: it is the drop in the measured response relative to a control, in per cent.

Sequence of Casein kinase I isoform gamma-3 (Homo sapiens) (Q9Y6M4 whole entry, looked up, canonical isoform): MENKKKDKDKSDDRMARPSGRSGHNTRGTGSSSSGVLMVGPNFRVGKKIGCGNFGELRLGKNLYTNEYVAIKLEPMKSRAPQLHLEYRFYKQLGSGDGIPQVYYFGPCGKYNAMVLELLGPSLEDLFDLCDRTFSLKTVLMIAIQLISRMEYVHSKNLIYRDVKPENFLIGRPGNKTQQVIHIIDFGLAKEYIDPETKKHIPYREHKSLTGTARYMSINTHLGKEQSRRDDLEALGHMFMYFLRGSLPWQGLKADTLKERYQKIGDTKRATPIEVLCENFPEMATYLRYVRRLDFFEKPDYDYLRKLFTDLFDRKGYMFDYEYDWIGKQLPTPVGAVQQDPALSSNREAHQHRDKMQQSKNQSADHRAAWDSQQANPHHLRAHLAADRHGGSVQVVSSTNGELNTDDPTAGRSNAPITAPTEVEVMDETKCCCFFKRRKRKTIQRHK
Sequence of Aurora kinase C (Homo sapiens) (Q9UQB9 whole entry, looked up): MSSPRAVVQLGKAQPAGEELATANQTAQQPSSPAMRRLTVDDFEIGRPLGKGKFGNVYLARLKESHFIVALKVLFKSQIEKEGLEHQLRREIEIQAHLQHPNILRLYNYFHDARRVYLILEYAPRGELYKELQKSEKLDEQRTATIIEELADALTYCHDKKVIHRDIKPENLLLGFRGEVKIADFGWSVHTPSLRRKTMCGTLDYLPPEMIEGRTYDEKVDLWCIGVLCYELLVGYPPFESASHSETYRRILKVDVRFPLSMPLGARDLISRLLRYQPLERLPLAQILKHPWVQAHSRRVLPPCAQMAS
Sequence of PAS domain-containing serine/threonine-protein kinase (Homo sapiens) (Q96RG2 whole entry, the tested form may be a part): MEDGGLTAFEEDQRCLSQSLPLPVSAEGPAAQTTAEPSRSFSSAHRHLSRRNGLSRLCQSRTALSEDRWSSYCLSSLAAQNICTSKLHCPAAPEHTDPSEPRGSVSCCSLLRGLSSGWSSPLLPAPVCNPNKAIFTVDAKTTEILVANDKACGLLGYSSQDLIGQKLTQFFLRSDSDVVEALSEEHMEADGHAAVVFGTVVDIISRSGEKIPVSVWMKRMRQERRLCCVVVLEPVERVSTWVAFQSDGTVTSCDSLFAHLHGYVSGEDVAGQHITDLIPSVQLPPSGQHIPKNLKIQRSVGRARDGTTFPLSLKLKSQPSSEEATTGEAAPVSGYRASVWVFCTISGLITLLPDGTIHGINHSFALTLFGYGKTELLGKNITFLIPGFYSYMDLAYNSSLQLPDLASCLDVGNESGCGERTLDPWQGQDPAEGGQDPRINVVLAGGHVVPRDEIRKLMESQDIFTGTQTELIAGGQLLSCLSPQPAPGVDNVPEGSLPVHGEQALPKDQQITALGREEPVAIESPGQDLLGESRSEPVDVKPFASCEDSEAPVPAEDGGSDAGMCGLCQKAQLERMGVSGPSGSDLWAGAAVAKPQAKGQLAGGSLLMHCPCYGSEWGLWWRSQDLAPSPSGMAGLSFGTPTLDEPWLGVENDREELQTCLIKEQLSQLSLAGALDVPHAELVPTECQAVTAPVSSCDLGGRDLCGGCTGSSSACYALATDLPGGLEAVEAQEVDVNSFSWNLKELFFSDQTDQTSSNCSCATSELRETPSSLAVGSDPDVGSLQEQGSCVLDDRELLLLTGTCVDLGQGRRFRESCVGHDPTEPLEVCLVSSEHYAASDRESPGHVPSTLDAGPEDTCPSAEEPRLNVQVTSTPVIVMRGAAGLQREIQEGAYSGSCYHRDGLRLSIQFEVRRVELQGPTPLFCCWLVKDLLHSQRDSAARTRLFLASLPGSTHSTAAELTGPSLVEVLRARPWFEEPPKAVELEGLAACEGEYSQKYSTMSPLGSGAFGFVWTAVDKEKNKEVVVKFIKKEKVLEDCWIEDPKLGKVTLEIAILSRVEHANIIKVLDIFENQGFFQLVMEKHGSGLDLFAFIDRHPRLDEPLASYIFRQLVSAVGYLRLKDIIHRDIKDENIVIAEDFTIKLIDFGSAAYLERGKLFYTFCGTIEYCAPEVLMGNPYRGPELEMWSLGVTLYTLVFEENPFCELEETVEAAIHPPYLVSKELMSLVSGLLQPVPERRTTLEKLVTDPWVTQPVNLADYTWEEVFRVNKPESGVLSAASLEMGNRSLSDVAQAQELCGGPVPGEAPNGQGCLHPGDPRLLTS
Sequence of Mitogen-activated protein kinase 1 (Homo sapiens) (P28482 whole entry): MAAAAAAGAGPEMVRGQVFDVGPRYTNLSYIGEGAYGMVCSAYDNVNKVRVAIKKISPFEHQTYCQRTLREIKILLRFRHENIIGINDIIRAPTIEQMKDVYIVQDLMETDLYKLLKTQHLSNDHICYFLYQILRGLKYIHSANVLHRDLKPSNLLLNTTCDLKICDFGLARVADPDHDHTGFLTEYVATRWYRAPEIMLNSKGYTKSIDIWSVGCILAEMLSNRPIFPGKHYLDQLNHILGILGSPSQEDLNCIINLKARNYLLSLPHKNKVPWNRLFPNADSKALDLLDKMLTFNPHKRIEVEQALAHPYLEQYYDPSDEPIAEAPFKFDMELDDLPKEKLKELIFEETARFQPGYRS
Sequence of AMP-activated protein kinase (AMPK) alpha-1/beta-1/gamma-1 (Homo sapiens) (P54619 whole entry): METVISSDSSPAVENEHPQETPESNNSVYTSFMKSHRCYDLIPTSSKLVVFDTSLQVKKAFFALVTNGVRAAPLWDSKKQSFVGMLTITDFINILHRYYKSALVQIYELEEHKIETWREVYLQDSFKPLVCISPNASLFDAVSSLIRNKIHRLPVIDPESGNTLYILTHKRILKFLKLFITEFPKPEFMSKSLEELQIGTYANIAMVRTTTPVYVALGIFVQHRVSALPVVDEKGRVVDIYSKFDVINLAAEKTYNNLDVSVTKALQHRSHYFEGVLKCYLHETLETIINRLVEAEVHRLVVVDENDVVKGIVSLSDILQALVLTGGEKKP
Sequence of AMP-activated protein kinase (AMPK) alpha-1/beta-1/gamma-1 (Homo sapiens) (Q13131 whole entry partner): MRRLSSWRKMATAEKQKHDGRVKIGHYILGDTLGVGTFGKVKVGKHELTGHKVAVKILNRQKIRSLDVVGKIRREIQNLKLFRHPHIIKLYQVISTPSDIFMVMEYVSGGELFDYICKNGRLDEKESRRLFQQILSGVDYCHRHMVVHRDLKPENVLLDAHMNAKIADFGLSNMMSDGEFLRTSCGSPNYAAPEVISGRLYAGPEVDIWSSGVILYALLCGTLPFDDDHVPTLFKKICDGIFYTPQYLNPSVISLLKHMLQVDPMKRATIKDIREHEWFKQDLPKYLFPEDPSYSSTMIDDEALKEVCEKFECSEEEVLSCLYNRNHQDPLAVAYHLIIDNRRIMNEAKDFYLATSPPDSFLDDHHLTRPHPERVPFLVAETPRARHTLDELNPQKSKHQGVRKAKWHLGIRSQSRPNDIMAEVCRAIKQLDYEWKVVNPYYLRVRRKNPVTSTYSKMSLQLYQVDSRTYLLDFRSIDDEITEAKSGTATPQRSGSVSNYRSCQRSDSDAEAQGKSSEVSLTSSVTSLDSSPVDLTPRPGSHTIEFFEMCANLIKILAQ
Sequence of AMP-activated protein kinase (AMPK) alpha-1/beta-1/gamma-1 (Homo sapiens) (Q9Y478 2-270 partner limits assumed): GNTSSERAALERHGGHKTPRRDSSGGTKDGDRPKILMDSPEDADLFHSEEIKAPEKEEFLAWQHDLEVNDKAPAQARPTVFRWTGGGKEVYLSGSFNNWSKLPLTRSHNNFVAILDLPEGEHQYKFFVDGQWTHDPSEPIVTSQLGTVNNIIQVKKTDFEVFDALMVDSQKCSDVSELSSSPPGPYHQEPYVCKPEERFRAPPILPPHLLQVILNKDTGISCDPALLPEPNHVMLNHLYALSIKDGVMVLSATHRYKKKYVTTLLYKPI

With `O=C(NCCCNc1nc(Nc2cccc(NC(=O)N3CCCC3)c2)ncc1I)c1cccs1`, the inhibition in assay [1] is 52%; in assay [2], 16%; in assay [3], 3%; in assay [4] it was 14%; in assay [5], 39%; in assay [6] it was 96%. Besides, the inhibition was determined as 3% in assay [7] and 89% in assay [8].
Consider `COc1ccccc1N1CCN(c2ncnc3[nH]nc(Br)c23)CC1`, for which the inhibition is 11% in assay [1]; 11% in assay [2]; 1% in assay [3]; 8% in assay [4]; 18% in assay [5]; 16% in assay [6]. For the same compound, the inhibition is -1% in assay [7] and 42% in assay [8].
Take `Cc1n[nH]c2ccc(-c3cncc(OC[C@@H](N)Cc4c[nH]c5ccccc45)c3)cc12`: the inhibition in assay [1] is 61%; in assay [2], 1%; in assay [3] it was 36%; in assay [4], 57%; in assay [5], -2%; in assay [6], 17%. For the same compound, the inhibition in assay [7] was -10%; in assay [8] it was 57%.

Values taken from ChEMBL document CHEMBL1250448, “Inhibitor hijacking of Akt activation” (Nat Chem Biol, 2009).
